This passage reports Selective toxicity, EC50 and Percent growth results from ChEMBL document CHEMBL1147489, “Pi-delocalized beta-carbolinium cations as potential antimalarials” (Bioorg Med Chem Lett, 2004).

Assay [1] relates to FM3A. In words: Relative activity against FM3A cells and Plasmodium falciparum FCR3. Type of assay: functional. The essentials: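 Selective toxicity calculated as EC50 in FM3A cells divided by EC50 against P. falciparum FCR-3.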
In assay [2] the test system is FM3A. In words: In vitro cytotoxic activity tested in mouse mammary tumor FM3A cells. Type of assay: functional, cell-based. Summed up:
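Growth-inhibition assay in mouse mammary tumour FM3A cells, used as a model of the host. The value reported is the EC50 for cell growth.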

Assay [3] deals with Plasmodium falciparum. In words: In vitro antimalarial activity against Plasmodium falciparum FCR3. Type of assay: functional, organism-based. The essentials: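 Drug-sensitive P. falciparum FCR-3 strain tested in vitro; antimalarial potency given as EC50 (M).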
The subject of assay [4] is FM3A. In words: In vitro growth inhibitory activity tested in mouse mammary tumor FM3A cells at 3.0E-5 M concentration.

For the compound `COc1ccc2c(c1)[nH]c1c(C)nccc12` [HARMINE], the Selective toxicity in assay [1] is on record as 0.82. Moreover, the EC50 in assay [2] was determined as 18 µM; in assay [3], 22 µM.
On the same counts, the results for `CCOC(=O)c1c2[nH]c3ccccc3c2c(OC)c[n+]1C.Cc1ccc(S(=O)(=O)[O-])cc1` are 1.2, 22 µM and 19 µM.
On the same counts, the results for `COc1ccc2c(c1)[nH]c1c(C)[n+](C)ccc12.Cc1ccc(S(=O)(=O)[O-])cc1` are 17, 19 µM and 1.1 µM.
The compound `COc1ccc2c3cc[n+](C)c(C)c3n(C)c2c1.Cc1ccc(S(=O)(=O)[O-])cc1` had a Selective toxicity in assay [1] of 48. Further, the EC50 in assay [2] was 22 µM; in assay [3], 0.46 µM.
On the same counts, the results for `C=Cc1ncc(OC)c2c1[nH]c1ccccc12` are 0.76, 3.8 µM and 5 µM.
The compound `COc1ccc2c3cc[n+](CCO)c(C)c3n(C)c2c1.[Br-]` came in with a Selective toxicity in assay [1] greater than 65. The same compound came in with an EC50 in assay [3] of 1.1 µM.
In turn, `CCc1c2[nH]c3ccccc3c2c(OC)c[n+]1C.[I-]` registered a Selective toxicity in assay [1] greater than 32. This compound gave a 50% effective concentration (EC50) in assay [3] of 0.95 µM. Also, the Percent growth in assay [4] came out at 63%.
Compound `C[n+]1ccc2c([nH]c3ccccc32)c1-c1ccccc1.Cc1ccc(S(=O)(=O)[O-])cc1` returned a Selective toxicity in assay [1] greater than 1.8. The compound also gave an EC50 in assay [3] of 13 µM.
In the case of `Cc1c2nc3ccccc3c-2ccn1C`, the Selective toxicity in assay [1] is 6. Further, the EC50 in assay [2] was determined as 29 µM; in assay [3], 4.8 µM.
On the same counts, the results for `Cc1c2[nH]c3ccccc3c2cc[n+]1C.Cc1ccc(S(=O)(=O)[O-])cc1` are 18, 35 µM and 2 µM.
As for `CC1=NCCc2c1[nH]c1ccccc21`, in assay [1], the Selective toxicity was 2.1. In addition, the EC50 is 45 µM in assay [2] and 18 µM in assay [3].
Compound `COc1cnc(C)c2[nH]c3ccccc3c12` registered a Selective toxicity in assay [1] of 0.82. Also, the values for the EC50 in assay [2] and in assay [3] were 18 µM and 22 µM, respectively.
With `C=Cc1c2[nH]c3ccccc3c2c(OC)c[n+]1C.Cc1ccc(S(=O)(=O)[O-])cc1`, the Selective toxicity in assay [1] worked out at 7.6. Further, the EC50 in assay [2] was 8.4 µM; in assay [3] it was 1.1 µM.
`C=C[C@H]1CN2CC[C@H]1C[C@H]2[C@H](O)c1ccnc2ccc(OC)cc12` [QUININE] registered a Selective toxicity in assay [1] of 910.
As to `CC1=[N+](C)CCc2c1[nH]c1ccccc21.Cc1ccc(S(=O)(=O)[O-])cc1`, the Selective toxicity in assay [1] is greater than 24. In assay [3], this compound had an EC50 of 16 µM.
In assay [1], `COc1c[n+](C)c(C)c2[nH]c3ccccc3c12.[I-]` came in with a Selective toxicity of 81. Besides, the EC50 in assay [2] came out at 30 µM; in assay [3], 0.37 µM.
On the same counts, the results for `C=Cc1c2[nH]c3ccccc3c2c(OC)c[n+]1CC.Cc1ccc(S(=O)(=O)[O-])cc1` are 77, 10 µM and 0.13 µM.
As for `COc1ccc2c3ccnc(C)c3n(C)c2c1`, in assay [1], the Selective toxicity was 1. In addition, the EC50 in assay [2] was 32 µM; in assay [3], 31 µM.

In general, EC50 refers to the concentration giving half of the maximal effect. Lower therefore signals greater potency.
